The source made the active and inactive calls. No cut-off for these calls is given here.
Legend:
[1] = biological target: Protein cereblon/Cyclin-dependent kinase 4 (Homo sapiens) (UniProt P11802+Q96SW2); experiment: Protac activity at CRBN/CDK4 in human A-375 cells assessed as induction of CDK4 protein degradation after 12 hrs by Western blot analysis; type: cell-based; conditions: dose 62.5-1000 nM
How it was run: (§1)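 B16F10 and A375 cells treated with DMSO or serial dilutions of compound for 12 h (concentration series), or for the indicated times (time course). CDK2, CDK4 and CDK6 protein levels determined by western blot.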

A-375 [2] = experiment: Cytotoxicity against human A375 cells assessed as reduction in cell viability after 72 hrs by MTT assay; type: functional, cell-based; conditions: A-375, 72 h
How it was run: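 Cells exposed to compound for 72 h and viability read by MTT; IC50 from three independent experiments.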

A-375 [3] = experiment: Induction of cell cycle arrest in human A-375 cells assessed as accumulation at G2 phase at 500 uM incubated for 48 hrs by propidium iodide staining based flow cytometry (reference value: 12.42%); type: functional
How it was run: (§2)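 Tumor cells incubated 48 h in complete medium with compound or DMSO at various concentrations, stained with propidium iodide, and DNA content read by flow cytometry. G0/G1, S and G2/M fractions reported; mean ± SD, n = 3, Student's t-test.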

A-375 [4] = experiment: Induction of apoptosis in human A-375 cells assessed as early apoptotic cells at 250 nM incubated for 48 hrs by Annexin V-FITC/PI staining based flow cytometry (reference value: 2.82%); type: functional
[5] = biological target: T1, Protein cereblon/Cyclin-dependent kinase 6 (Mus musculus) (UniProt Q8C7D2+Q64261); experiment: Protac activity at CRBN/CDK6 in mouse B16F10 cells assessed as induction of CDK6 protein degradation at 500 nM by Western blot analysis; type: cell-based; conditions: B16-F10, time hrs <=12, TDE = time-dependent effect; how it was run: as §1
T1 sequence (Q64261 whole entry, looked up): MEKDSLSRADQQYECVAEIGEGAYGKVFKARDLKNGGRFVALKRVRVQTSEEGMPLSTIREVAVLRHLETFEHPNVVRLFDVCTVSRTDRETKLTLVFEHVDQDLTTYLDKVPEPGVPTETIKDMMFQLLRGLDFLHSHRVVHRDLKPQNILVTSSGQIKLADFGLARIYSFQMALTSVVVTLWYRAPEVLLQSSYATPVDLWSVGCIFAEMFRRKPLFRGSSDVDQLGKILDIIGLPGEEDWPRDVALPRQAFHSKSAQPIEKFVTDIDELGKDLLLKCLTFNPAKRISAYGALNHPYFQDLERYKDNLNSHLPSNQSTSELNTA
T1 sequence (Q8C7D2 whole entry, looked up): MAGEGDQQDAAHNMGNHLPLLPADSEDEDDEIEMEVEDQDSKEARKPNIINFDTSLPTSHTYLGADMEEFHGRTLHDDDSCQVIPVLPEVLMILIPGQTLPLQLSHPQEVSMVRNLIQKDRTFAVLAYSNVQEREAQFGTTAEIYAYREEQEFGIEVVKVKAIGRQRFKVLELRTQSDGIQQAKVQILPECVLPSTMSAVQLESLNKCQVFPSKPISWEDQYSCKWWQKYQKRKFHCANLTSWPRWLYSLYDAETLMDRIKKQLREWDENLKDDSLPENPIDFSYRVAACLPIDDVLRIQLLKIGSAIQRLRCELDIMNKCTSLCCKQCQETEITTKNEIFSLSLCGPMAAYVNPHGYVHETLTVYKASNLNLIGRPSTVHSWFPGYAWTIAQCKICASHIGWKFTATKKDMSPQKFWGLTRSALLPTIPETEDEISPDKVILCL

B16-F10 [6] = experiment: Induction of cell cycle arrest in mouse B16F10 cells assessed as accumulation at G2/M phase upto 100 uM incubated for 48 hrs by propidium iodide staining based flow cytometry; type: functional; conditions: dose microM <=100, time 48.0 hrs
A-375 [7] = experiment: Induction of apoptosis in human A-375 cells incubated for 48 hrs by Annexin V-FITC/PI staining based flow cytometry; type: functional, cell-based; conditions: dose nM <=1000, time 48.0 hrs
[8] = biological target: T1, Protein cereblon/Cyclin-dependent kinase 6 (Mus musculus); experiment: Protac activity at CRBN/CDK6 in mouse B16F10 cells assessed as induction of CDK6 protein degradation after 12 hrs by Western blot analysis; type: cell-based; conditions: B16-F10, dose 62.5-1000 nM; how it was run: as §1
A-375 [9] = experiment: Inhibition of colony formation in human A-375 cells at 250 to 500 nM measured after 7 days by crystal violet staining based colony formation assay; type: functional, cell-based; conditions: dose 250-500 nM, time 7.0 day
How it was run: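 Colony formation (long-term growth) assay in A375 and B16F10 cells under continuous compound exposure for 7 days, then clonogenic growth quantified. Mean ± SD, n = 3; Student's t-test.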

A-375 [10] = experiment: Induction of apoptosis in human A-375 cells assessed as early apoptotic cells at 500 nM incubated for 48 hrs by Annexin V-FITC/PI staining based flow cytometry (reference value: 2.82%); type: functional
B16-F10 [11] = experiment: Induction of apoptosis in mouse B16F10 cells assessed as viable cells at 500 nM incubated for 48 hrs by Annexin V-FITC/PI staining based flow cytometry (reference value: 95.9%); type: functional; conditions: read-out: Activity
[12] = biological target: T1, Protein cereblon/Cyclin-dependent kinase 6 (Mus musculus); experiment: Protac activity at CRBN/CDK6 in mouse B16F10 cells assessed as induction of CDK6 protein degradation at 100 nM for 6 hrsin presence of Ribociclib by Western blot analysis; type: cell-based; conditions: B16-F10, time 6.0 hrs
[13] = biological target: Protein cereblon/Cyclin-dependent kinase 6 (Homo sapiens) (UniProt Q00534+Q96SW2); experiment: Protac activity at CRBN/CDK6 in human A-375 cells assessed as induction of CDK6 protein degradation after 12 hrs by Western blot analysis; type: cell-based; conditions: dose 62.5-1000 nM; how it was run: as §1
Chain of Protein cereblon/Cyclin-dependent kinase 6 (Homo sapiens) (Q00534 whole entry, looked up): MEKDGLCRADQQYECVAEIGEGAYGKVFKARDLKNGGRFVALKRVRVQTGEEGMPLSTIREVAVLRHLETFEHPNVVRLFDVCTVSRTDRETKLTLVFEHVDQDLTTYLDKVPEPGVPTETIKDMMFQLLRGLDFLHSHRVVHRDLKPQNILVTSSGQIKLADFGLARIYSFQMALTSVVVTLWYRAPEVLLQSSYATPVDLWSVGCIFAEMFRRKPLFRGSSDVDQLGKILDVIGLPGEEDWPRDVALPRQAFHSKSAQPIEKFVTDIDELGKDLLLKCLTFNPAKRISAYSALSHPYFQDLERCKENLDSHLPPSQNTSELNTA
Chain of Protein cereblon/Cyclin-dependent kinase 6 (Homo sapiens) (Q96SW2 whole entry, looked up): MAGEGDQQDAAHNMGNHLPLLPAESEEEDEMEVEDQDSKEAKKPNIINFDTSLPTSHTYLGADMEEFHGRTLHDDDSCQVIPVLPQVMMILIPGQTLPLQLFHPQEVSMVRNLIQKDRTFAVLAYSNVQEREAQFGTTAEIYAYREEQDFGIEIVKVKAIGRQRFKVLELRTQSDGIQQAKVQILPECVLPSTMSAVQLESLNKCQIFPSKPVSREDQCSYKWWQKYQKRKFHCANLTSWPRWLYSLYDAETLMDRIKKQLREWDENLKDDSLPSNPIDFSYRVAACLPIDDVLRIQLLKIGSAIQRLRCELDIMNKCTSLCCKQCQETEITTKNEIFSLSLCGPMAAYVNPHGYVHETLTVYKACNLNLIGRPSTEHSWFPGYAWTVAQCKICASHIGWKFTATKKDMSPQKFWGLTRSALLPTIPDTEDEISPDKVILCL

[14] = biological target: T2, Protein cereblon/Cyclin-dependent kinase 2 (Mus musculus) (UniProt P97377+Q8C7D2); experiment: Protac activity at CRBN/CDK2 in mouse B16F10 cells assessed as induction of CDK2 protein degradation at 100 nM for 6 hrs in presence of proteasome inhibitor MG132 by Western blot analysis; type: cell-based; conditions: B16-F10
T2 sequence (Q8C7D2 whole entry, looked up, other chains not shown): as the sequence (Q8C7D2 whole entry, looked up) above
How it was run: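 B16F10 cells pre-treated 2 h with DMSO, pomalidomide (10 μM), MG132 (20 μM) or a parent CDK ligand, then exposed to 100 nM degrader for 6 h. CDK2/4/6 protein levels read by western blot.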

A-375 [15] = experiment: Induction of apoptosis in human A-375 cells assessed as late apoptotic cells at 1000 nM incubated for 48 hrs by Annexin V-FITC/PI staining based flow cytometry (reference value: 3.28%); type: functional
[16] = biological target: T2, Protein cereblon/Cyclin-dependent kinase 2 (Mus musculus); experiment: Protac activity at CRBN/CDK2 in mouse B16F10 cells assessed as induction of CDK2 protein degradation after 12 hrs by Western blot analysis; type: cell-based; conditions: B16-F10, dose 62.5-1000 nM; how it was run: as §1
B16-F10 [17] = experiment: Induction of apoptosis in mouse B16F10 cells assessed as late apoptotic cells at 125 nM incubated for 48 hrs by Annexin V-FITC/PI staining based flow cytometry (reference value: 0.551%); type: functional
A-375 [18] = experiment: Induction of cell cycle arrest in human A-375 cells assessed as accumulation at G2 phase at 250 uM incubated for 48 hrs by propidium iodide staining based flow cytometry (reference value: 12.42%); type: functional; how it was run: as §2
A-375 [19] = experiment: Induction of apoptosis in human A-375 cells assessed as viable cells at 1000 nM incubated for 48 hrs by Annexin V-FITC/PI staining based flow cytometry (reference value: 93.3%); type: functional; conditions: read-out: Activity
B16-F10 [20] = experiment: Induction of cell cycle arrest in mouse B16-F10 cells assessed as accumulation at G1 phase at 25 uM incubated for 48 hrs by propidium iodide staining based flow cytometry (reference value: 52.59%); type: functional
[21] = Tmax in Sprague-Dawley rat at 200 mg/kg, po; type: ADME, organism-based; conditions: in vivo
How it was run: (§3)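 SD rats, n = 3, single dose of prodrug: IV by tail vein at 10 mg/Kg, or PO at 200 mg/Kg. Plasma levels of prodrug and released active degrader followed over 0–12 h. Parameters derived by a non-compartmental model.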

B16-F10 [22] = experiment: Induction of apoptosis in mouse B16F10 cells assessed as necrotic cells at 500 nM incubated for 48 hrs by Annexin V-FITC/PI staining based flow cytometry (reference value: 0.21%); type: functional
[23] = biological target: Protein cereblon/Cyclin-dependent kinase 2 (Homo sapiens) (UniProt P24941+Q96SW2); experiment: Protac activity at CRBN/CDK2 in human A-375 cells assessed as induction of CDK2 protein degradation after 12 hrs by Western blot analysis; type: cell-based; conditions: dose 62.5-1000 nM; how it was run: as §1
B16-F10 [24] = experiment: Induction of cell cycle arrest in mouse B16-F10 cells assessed as accumulation at G1 phase at 100 uM incubated for 48 hrs by propidium iodide staining based flow cytometry (reference value: 52.59%); type: functional
[25] = biological target: T2, Protein cereblon/Cyclin-dependent kinase 2 (Mus musculus); experiment: Protac activity at CRBN/CDK2 in mouse B16F10 cells assessed as induction of CDK2 protein degradation at 500 nM by Western blot analysis; type: cell-based; conditions: B16-F10, time hrs <=12, TDE = time-dependent effect; how it was run: as §1
B16-F10 [26] = experiment: Induction of apoptosis in mouse B16F10 cells assessed as increase in P-53 level upto 1000 nM incubated for 48 hrs by Western blot analysis; type: functional, cell-based; conditions: dose nM <=1000, time 48.0 hrs
How it was run: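 A375 and B16F10 cells incubated with compound for 48 h. Cleaved caspase-3, cleaved PARP, total P53, Bcl-2 and Bax measured by western blot.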

[27] = Tmax in Sprague-Dawley rat at 10 mg/kg, iv; type: ADME, organism-based; conditions: in vivo; how it was run: as §3

Chain of Protein cereblon/Cyclin-dependent kinase 4 (Homo sapiens) (P11802 2-303 limits assumed): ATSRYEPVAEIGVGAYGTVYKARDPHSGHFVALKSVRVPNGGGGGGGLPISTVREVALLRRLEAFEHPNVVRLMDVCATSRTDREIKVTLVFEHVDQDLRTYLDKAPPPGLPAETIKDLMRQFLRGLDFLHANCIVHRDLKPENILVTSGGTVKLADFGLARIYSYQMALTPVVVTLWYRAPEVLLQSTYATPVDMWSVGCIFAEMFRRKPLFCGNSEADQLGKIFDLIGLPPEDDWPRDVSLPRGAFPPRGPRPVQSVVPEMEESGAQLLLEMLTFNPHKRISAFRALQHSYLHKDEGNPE
Chain of Protein cereblon/Cyclin-dependent kinase 4 (Homo sapiens) (Q96SW2 whole entry partner): as the sequence (Q96SW2 whole entry, looked up) above

**Q.** For `CN(C)C(=O)c1cc2cnc(Nc3ccc(C(=O)NCCCCCCNc4cccc5c4C(=O)N(C4CCC(=O)NC4=O)C5=O)cc3)nc2n1C1CCCC1` (configuration not stated), which Activity [1] is on record?
**A.** Dose-dependent effect

**Q.** What about the IC50 (A-375 [2]) of the same molecule?
**A.** 166 nM

**Q.** What about the Activity (A-375 [3]) of the same molecule?
**A.** 13.67%

**Q.** What about the Activity (A-375 [4]) of the same molecule?
**A.** 5.54%

**Q.** And the Activity [5]?
**A.** Tde

**Q.** What about the Activity (B16-F10 [6]) of the same molecule?
**A.** Active

**Q.** What about the Activity (A-375 [7]) of the same molecule?
**A.** Dose-dependent effect

**Q.** What about the Activity [8] of the same molecule?
**A.** Dose-dependent effect

**Q.** And the inhibition (A-375 [9])?
**A.** Active

**Q.** And the Activity (A-375 [10])?
**A.** 9.59%

**Q.** And the viability at 0.5 µM (B16-F10 [11])?
**A.** 4.73%

**Q.** What about the Activity [12] of the same molecule?
**A.** inactive

**Q.** And the Activity [13]?
**A.** Dose-dependent effect

**Q.** And the Activity [14]?
**A.** inactive

**Q.** What about the Activity (A-375 [15]) of the same molecule?
**A.** 14.8%

**Q.** And the Activity [16]?
**A.** Dose-dependent effect

**Q.** What about the Activity (B16-F10 [17]) of the same molecule?
**A.** 6.5%

**Q.** And the Activity (A-375 [18])?
**A.** 9.57%

**Q.** And the viability at 1 µM (A-375 [19])?
**A.** 55.2%

**Q.** And the Activity (B16-F10 [20])?
**A.** 49.67%

**Q.** What about the Tmax [21] of the same molecule?
**A.** 15 min

**Q.** And the Activity (B16-F10 [22])?
**A.** 0.081%

**Q.** What about the Activity [23] of the same molecule?
**A.** Dose-dependent effect

**Q.** What about the Activity (B16-F10 [24]) of the same molecule?
**A.** 52.42%

**Q.** And the Activity [25]?
**A.** Tde

**Q.** And the Activity (B16-F10 [26])?
**A.** Active

**Q.** And the Tmax [27]?
**A.** 45 min

— ChEMBL document CHEMBL4732105, “First orally bioavailable prodrug of proteolysis targeting chimera (PROTAC) degrades cyclin-dependent kinases 2/4/6 in vivo” (Eur J Med Chem, 2021)
